Results of several laboratories.
Each line is one published result; the experiments were not run side by side. Converted amounts (≈) assume the structure as drawn.
Organism: Staphylococcus aureus

CN(C)C1CCN(C(=O)c2ccc(NC(=O)Nc3ccc(-c4nc(N5CCOCC5)nc(N5CCOCC5)n4)cc3)cc2)CC1 — MIC (microbial growth; NCTC8325): > 30 µM
CC1(C)S[C@@H]2[C@H](NC(=O)[C@H](N)c3ccccc3)C(=O)N2[C@H]1C(=O)O — inhibition (microbial growth, agar dilution; ATCC25923; 26.93 µM): 100%
COc1ccc2nc(-n3nc(C)c4c3-c3ccccc3C4=O)sc2c1 — inhibition zone (microbial growth, well diffusion; NCIM5021; 250 µg/mL): 12 mm
CNC(=O)c1cc(Oc2ccc(NC(=O)Nc3cc(C(C)(C)C)nn3-c3ccc4ncccc4c3)c(F)c2)ccn1 — MIC (microbial growth; NCTC8325): > 30 µM
O=C(Sc1cccccc1=O)c1ccc(C(F)(F)F)cc1 — MIC80 (microbial growth, broth dilution; ATCC29213): > 100 µM
CC(C)c1nn(-c2nc3ccc(Cl)cc3s2)c2c1C(=O)c1ccccc1-2 — inhibition zone (microbial growth, well diffusion; NCIM5021; 1000 µg/mL): 12 mm
O=C(O)CN1C(=O)/C(=C/c2ccc(-c3ccc(N(c4ccccc4)c4ccccc4)cc3)cc2)SC1=S — MBC (microbial killing, broth dilution; ATCC43300): 7.8 µg/mL (≈ 14.9 µM)
CC(C)c1nn(-c2nc3ccc(Br)cc3s2)c2c1C(=O)c1ccccc1-2 — inhibition zone (microbial growth, well diffusion; NCIM5021; 1000 µg/mL): 12 mm
O=C(N/N=C/c1ccc([N+](=O)[O-])o1)c1ccc(O)cc1 — MIC90 (microbial growth; ATCC700699): 15.6 µg/mL (≈ 56.8 µM)
O=C(O)CN1C(=O)/C(=C/c2ccc(-c3ccc(N(c4ccccc4)c4ccccc4)cc3)c3ccccc23)SC1=S — MBC (microbial killing, broth dilution; ATCC6538): > 1000 µg/mL
Cc1nn(-c2nc3ccc(Br)cc3s2)c2c1C(=O)c1ccccc1-2 — inhibition zone (microbial growth, well diffusion; NCIM5021; 1000 µg/mL): 12 mm
COC(=O)/C(=C1/OC(=O)C(c2ccccc2)=C1O)c1ccccc1 — IC50 (microbial growth; ATCC6538): 32 µM
[H]/N=C(/N)N[C@H]1[C@H](O)[C@@H](O)[C@H](O[C@@H]2O[C@@H](C)[C@](O)(C=O)[C@H]2O[C@@H]2O[C@@H](CO)[C@H](O)[C@@H](O)[C@@H]2NC)[C@@H](N/C(N)=N\[H])[C@@H]1O — inhibition zone (microbial growth, well diffusion; NCIM5021; 250 µg/mL): 22 mm
O=c1cccccc1SSc1cccccc1=O — MIC80 (microbial growth, broth dilution; ATCC29213): > 100 µM
C=CCCCCCCCCCCCC(O)CC(O)CO (stereo not shown) — IC50 (microbial growth, broth dilution; ATCC29213): > 200 µg/mL
Cc1nn(-c2nc3ccccc3s2)c2c1C(=O)c1ccccc1-2 — inhibition zone (microbial growth, well diffusion; NCIM5021; 250 µg/mL): 10 mm
CC[C@@H]1C(=O)N(C)c2cnc(Nc3ccc(C(=O)N[C@H]4CC[C@H](N5CCN(CC6CC6)CC5)CC4)cc3OC)nc2N1C(C)C — MIC (microbial growth; NCTC8325): > 30 µM
COc1c(N2C[C@@H]3CCCN[C@@H]3C2)c(F)cc2c(=O)c(C(=O)O)cn(C3CC3)c12 — MIC90 (microbial growth; ATCC700699): 0.24 µg/mL (≈ 0.598 µM)
CC[C@H](C)[C@H](NC(=O)OCC1c2ccccc2-c2ccccc21)C(=O)Sc1cccccc1=O — MIC80 (microbial growth, broth dilution; ATCC29213): > 100 µM
O=C1NC(=S)S/C1=C\c1ccc(-c2ccc(N(c3ccccc3)c3ccccc3)cc2)c2ccccc12 — MBC (microbial killing, broth dilution; ATCC6538): > 1000 µg/mL
COc1cc2ncnc(Nc3ccc(F)c(Cl)c3)c2cc1OCCCN1CCOCC1 — MIC (microbial growth; NCTC8325): > 30 µM
O=C1NC(=S)S/C1=C\c1c2ccccc2c(-c2ccc(N(c3ccccc3)c3ccccc3)cc2)c2ccccc12 — MBC (microbial killing, broth dilution; ATCC6538): > 1000 µg/mL
CC(C(=O)O)N1C2=NC(c3ccc(Cl)cc3)c3c([nH]c(=O)[nH]c3=O)N2NC1(C)c1ccccc1O (stereo not shown) — inhibition zone (microbial growth; ATCC25923; 10 µg/mL, 24 h): 14 mm
O=C(Nc1c[nH]nc1-c1nc2ccc(CN3CCOCC3)cc2[nH]1)NC1CC1 — MIC (microbial growth; NCTC8325): > 30 µM
CC(C)Cc1nn(-c2nc3ccc(Cl)cc3s2)c2c1C(=O)c1ccccc1-2 — inhibition zone (microbial growth, well diffusion; NCIM5021; 500 µg/mL): 11 mm
C#CCCCCC(=O)Nc1ccccc1 — MIC (microbial growth; NCTC8325): > 100 µM
CCCCCCCCCCCCCC(O)CC(O)CO (stereo not shown) — IC50 (microbial growth, broth dilution; ATCC29213): 17.2 µg/mL
Cc1ccc(Nc2nccc(N(C)c3ccc4c(C)n(C)nc4c3)n2)cc1S(N)(=O)=O — MIC (microbial growth; NCTC8325): > 30 µM
CC(C)Cc1nn(-c2nc3ccc(Br)cc3s2)c2c1C(=O)c1ccccc1-2 — inhibition zone (microbial growth, well diffusion; NCIM5021; 250 µg/mL): 11 mm
C#CCCCCCCCCCCCC(O)CC(O)CO (stereo not shown) — IC50 (microbial growth, broth dilution; ATCC33591 MRSA; drug-resistant strain): 86.3 µg/mL
O=C(O)CN1C(=O)/C(=C/c2c3ccccc3c(-c3ccc(N(c4ccccc4)c4ccccc4)cc3)c3ccccc23)NC1=S — MBC (microbial killing, broth dilution; ATCC25923): > 1000 µg/mL
O=c1cccccc1Sc1cccccc1=O — MIC80 (microbial growth, broth dilution; ATCC29213): > 100 µM
CN[C@H](CC(C)C)C(=O)N[C@H]1C(=O)N[C@@H](CC(N)=O)C(=O)N[C@H]2C(=O)N[C@H]3C(=O)N[C@H](C(=O)N[C@H](C(=O)O)c4cc(O)cc(O)c4-c4cc3ccc4O)[C@H](O)c3ccc(c(Cl)c3)Oc3cc2cc(c3O[C@@H]2O[C@H](CO)[C@@H](O)[C@H](O)[C@H]2O[C@H]2C[C@](C)(N)[C@H](O)[C@H](C)O2)Oc2ccc(cc2Cl)[C@H]1O — inhibition zone (microbial growth, disc diffusion; ATCC29213; 62.5 µg/disc, 24 h): 18 mm
O=C1NC(=S)N/C1=C\c1c2ccccc2c(-c2ccc(N(c3ccccc3)c3ccccc3)cc2)c2ccccc12 — MBC (microbial killing, broth dilution; ATCC25923): > 1000 µg/mL
CNC(=O)c1cc(Oc2ccc(NC(=O)Nc3ccc(Cl)c(C(F)(F)F)c3)c(F)c2)ccn1 — MIC (microbial growth; NCTC8325): 3 µM (≈ 1.45 µg/mL)
O=C1NC(=S)S/C1=C\c1ccc(-c2ccc(N(c3ccccc3)c3ccccc3)cc2)cc1 — MBC (microbial killing, broth dilution; ATCC6538): > 1000 µg/mL
CC(=O)Oc1cccc2c1[nH]c1c(C3=C[C@@]4(O)CC/C=C\CCCCN5CC[C@@H]3[C@]3(C[C@@H]6/C=C\CCCCN6[C@H]34)C5)nccc12 — IC50 (microbial growth; MRSA; drug-resistant strain): 0.45 µg/mL
